# From ChEMBL document CHEMBL6083209, “Pyridazinone-based derivatives as anticancer agents endowed with anti-microbial activity: molecular design, synthesis, and biological investigation” (RSC Med Chem, 2024)
# What was measured:
# [1] = system: HOP-92; assay: Antiproliferative activity against human HOP-92 cells assessed as growth inhibition at 10 uM incubated for 48 hrs by SRB method; format: functional; conditions: read-out: GI
# Outline: (§1)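 NCI-60 one-dose screen at 10 μM. Cells were grown in RPMI 1640 with 5% FBS and 2 mM L-glutamine and plated at 5000–40 000 cells/well for 24 h. Drug exposure was 48 h at 37 °C, 5% CO2. Cells were fixed with TCA, stained with 0.4% SRB and read at 515 nm. Growth is expressed as percent of untreated control and time-zero plates.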
# [2] = system: HOP-62; assay: Antiproliferative activity against human HOP-62 cells assessed as growth inhibition at 10 uM incubated for 48 hrs by SRB method; format: functional; conditions: read-out: GI; outline: as §1
# [3] = system: NCI-H226; assay: Antiproliferative activity against human NCI-H226 cells assessed as growth inhibition at 10 uM incubated for 48 hrs by SRB method; format: functional; conditions: read-out: GI; outline: as §1
# [4] = system: A549; assay: Antiproliferative activity against human A549 cells assessed as growth inhibition at 10 uM incubated for 48 hrs by SRB method; format: functional; conditions: read-out: GI; outline: as §1
# [5] = system: U-251; assay: Antiproliferative activity against human U-251 cells assessed as growth inhibition at 10 uM incubated for 48 hrs by SRB method; format: functional; conditions: read-out: GI; outline: as §1
# [6] = system: LOX IMVI; assay: Antiproliferative activity against human LOX IMVI cells assessed as growth inhibition at 10 uM incubated for 48 hrs by SRB method; format: functional; conditions: read-out: GI; outline: as §1
# [7] = system: NCI/ADR-RES; assay: Antiproliferative activity against human NCI-ADR-RES cells assessed as growth inhibition at 10 uM incubated for 48 hrs by SRB method; format: functional; conditions: read-out: GI; outline: as §1
# [8] = system: SK-OV-3; assay: Antiproliferative activity against human SK-OV-3 cells assessed as growth inhibition at 10 uM incubated for 48 hrs by SRB method; format: functional; conditions: read-out: GI; outline: as §1
# [9] = system: 786-0; assay: Antiproliferative activity against human 786-0 cells assessed as growth inhibition at 10 uM incubated for 48 hrs by SRB method; format: functional; conditions: read-out: GI; outline: as §1
# [10] = system: UO-31; assay: Antiproliferative activity against human UO-31 cells assessed as growth inhibition at 10 uM incubated for 48 hrs by SRB method; format: functional; conditions: read-out: GI
# Outline: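 NCI-60 one-dose screen at 10 μM. Cells grown in RPMI 1640 with 5% FBS and 2 mM L-glutamine, plated at 5000–40 000 cells/well and preincubated 24 h at 37 °C, 5% CO2. Drug exposure 48 h. Fixed with TCA and stained with 0.4% SRB, absorbance read at 515 nm. Percent growth calculated against untreated control and time-zero plates.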
# [11] = system: DU-145; assay: Antiproliferative activity against human DU-145 cells assessed as growth inhibition at 10 uM incubated for 48 hrs by SRB method; format: functional; conditions: read-out: GI; outline: as §1
# [12] = system: BT-549; assay: Antiproliferative activity against human BT-549 cells assessed as growth inhibition at 10 uM incubated for 48 hrs by SRB method; format: functional; conditions: read-out: GI; outline: as §1
# [13] = system: MDA-MB-468; assay: Antiproliferative activity against human MDA-MB-468 cells assessed as growth inhibition at 10 uM incubated for 48 hrs by SRB method; format: functional; conditions: read-out: GI; outline: as §1
# [14] = system: MCF7; assay: Antiproliferative activity against human MCF7 cells assessed as growth inhibition at 10 uM incubated for 48 hrs by SRB method; format: functional; conditions: read-out: GI; outline: as §1
# [15] = system: SK-MEL-28; assay: Antiproliferative activity against human SK-MEL-28 cells assessed as growth inhibition incubated for 48 hrs by SRB method; format: functional
# Outline: (§2)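 NCI-60 five-dose screen at 0.01, 0.1, 1, 10 and 100 μM, triplicate wells per dose. Cells were in RPMI 1640 with 5% FBS and 2 mM L-glutamine, pre-grown 24 h and then treated for 48 h at 37 °C. Read-out was TCA fixation and SRB absorbance at 515 nm.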
# [16] = system: M14; assay: Antiproliferative activity against human M14 cells assessed as growth inhibition incubated for 48 hrs by SRB method; format: functional; outline: as §2
# [17] = system: CAKI-1; assay: Antiproliferative activity against human CAKI-1 cells assessed as growth inhibition incubated for 48 hrs by SRB method; format: functional; outline: as §2
# [18] = system: SF-268; assay: Antiproliferative activity against human SF-268 cells assessed as growth inhibition incubated for 48 hrs by SRB method; format: functional; outline: as §2
# [19] = system: SN12C; assay: Antiproliferative activity against human SN12C cells assessed as growth inhibition incubated for 48 hrs by SRB method; format: functional; outline: as §2
# [20] = system: UACC-257; assay: Antiproliferative activity against human UACC-257 cells assessed as growth inhibition incubated for 48 hrs by SRB method; format: functional; outline: as §2
# [21] = system: EKVX; assay: Antiproliferative activity against human EKVX cells assessed as growth inhibition incubated for 48 hrs by SRB method; format: functional; outline: as §2
# [22] = system: NCI-H23; assay: Antiproliferative activity against human NCI-H23 cells assessed as growth inhibition incubated for 48 hrs by SRB method; format: functional; outline: as §2
# [23] = system: OVCAR-8; assay: Antiproliferative activity against human OVCAR-8 cells assessed as growth inhibition incubated for 48 hrs by SRB method; format: functional; outline: as §2
# [24] = system: SNB-75; assay: Antiproliferative activity against human SNB-75 cells assessed as growth inhibition incubated for 48 hrs by SRB method; format: functional; outline: as §2
# [25] = system: MDA-MB-468; assay: Antiproliferative activity against human MDA-MB-468 cells assessed as growth inhibition incubated for 48 hrs by SRB method; format: functional; outline: as §2
# [26] = system: SK-MEL-2; assay: Antiproliferative activity against human SK-MEL-2 cells assessed as growth inhibition incubated for 48 hrs by SRB method; format: functional; outline: as §2
# [27] = system: UACC-62; assay: Antiproliferative activity against human UACC-62 cells assessed as growth inhibition incubated for 48 hrs by SRB method; format: functional
# Outline: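 NCI-60 five-dose screen at 0.01, 0.1, 1, 10 and 100 μM, triplicate wells per dose. Cells grown in RPMI 1640/5% FBS, preincubated 24 h, then exposed 48 h at 37 °C. TCA fixation, SRB stain, A515.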
# [28] = system: MCF7; assay: Antiproliferative activity against human MCF7 cells assessed as growth inhibition incubated for 48 hrs by SRB method; format: functional; outline: as §2
# [29] = system: HOP-92; assay: Antiproliferative activity against human HOP-92 cells assessed as growth inhibition incubated for 48 hrs by SRB method; format: functional; outline: as §2
# [30] = system: SF-295; assay: Antiproliferative activity against human SF-295 cells assessed as growth inhibition incubated for 48 hrs by SRB method; format: functional; outline: as §2
# [31] = system: PC-3; assay: Antiproliferative activity against human PC-3 cells assessed as growth inhibition incubated for 48 hrs by SRB method; format: functional; outline: as §2
# [32] = system: Escherichia coli; assay: Antimicrobial activity against Escherichia coli ATCC 25922 by broth microdilution method
# [33] = system: Candida albicans; assay: Antimicrobial activity against Candida albicans ATCC 10231 by broth microdilution method
# [34] = system: Staphylococcus aureus; assay: Antimicrobial activity against Staphylococcus aureus ATCC 29213 by broth microdilution method
# [35] = system: Staphylococcus aureus; assay: Antimicrobial activity against Staphylococcus aureus ATCC 29213; format: functional
smiles,measurement,setting,value
O=c1ccc(/C=C/c2ccc(NC(=S)Nc3cccc(Br)c3)cc2)n[nH]1,inhibition of growth at 10 µM,[1],100%
same,inhibition of growth at 10 µM,[2],98.1%
same,inhibition of growth at 10 µM,[3],88.2%
same,inhibition of growth at 10 µM,[4],74%
same,inhibition of growth at 10 µM,[5],100%
same,inhibition of growth at 10 µM,[6],88.8%
same,inhibition of growth at 10 µM,[7],85.7%
same,inhibition of growth at 10 µM,[8],82.6%
same,inhibition of growth at 10 µM,[9],88.2%
same,inhibition of growth at 10 µM,[10],76.2%
same,inhibition of growth at 10 µM,[11],91.5%
same,inhibition of growth at 10 µM,[12],95.5%
same,inhibition of growth at 10 µM,[13],88.1%
same,inhibition of growth at 10 µM,[14],72.7%
same,GI50,[15],2 µM
same,GI50,[16],2.57 µM
same,GI50,[17],2.57 µM
same,GI50,[18],2.82 µM
same,GI50,[19],3.02 µM
same,GI50,[20],3.24 µM
same,GI50,[21],3.54 µM
same,GI50,[22],3.54 µM
same,GI50,[23],3.47 µM
same,GI50,[24],3.98 µM
same,GI50,[25],1.66 µM
same,GI50,[26],1.86 µM
same,GI50,[27],2.34 µM
same,GI50,[28],2.44 µM
same,GI50,[29],2.51 µM
same,GI50,[30],2.69 µM
same,GI50,[31],3.63 µM
same,MIC,[32],512 µg/mL
same,MIC,[33],512 µg/mL
same,MIC,[34],128 µg/mL
O=C(Nc1ccc(Cl)cc1)Nc1ccc(Cl)c(Cl)c1 [TRICLOCARBAN],MIC,[35],16 µg/mL
